Experimental data taken from publication PMC3400539 (Journal of Computer-Aided Molecular Design, 2011).
Like-named read-outs stand apart in the source and are kept apart here.

Assays:
[1] = test system: BRCA1(BRCT) (six his-tagged, amino acids 1646–1859); conditions: cited from earlier work; for ΔGexp (binding free energy): Table 1; for ΔG (Exp): Table 2, brackets = error of the mean
[2] = test system: BRCA1(BRCT) (six his-tagged, amino acids 1646–1859); assay: Isothermal titration calorimetry; format: binding
Outline: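 His6-BRCA1 BRCT (aa 1646–1859) was expressed in E. coli BL21(DE3) RIL (1 mM IPTG), Ni-affinity purified, and dialysed into 50 mM KH2PO4 pH 7.2. Peptides were quantified by amino acid analysis, freeze-dried and redissolved in the same buffer. At 25°C, 100–900 µM peptide was titrated into 10–30 µM protein: 3 µL, then 29 × 10 µL, 3 min apart, 307 rpm. Peptide-into-buffer heats were subtracted and the data integrated.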

[3] = isothermal calorimetric data, ref [9]

Substance | ΔGexp (binding free energy) ([1]; T1–T4, ref [9]) | ΔG (Exp) ([1]; ref [9]) | other results
Ac-EPTF-CONH2 [Peptide T4] | No binding | no binding | binding to BRCA1(BRCT) found experimentally ([1]; in words, ref [9]): does not bind
Ac-Nap-pSPTF-CONH2 [Peptide P7] |  |  | ΔΔG, increase in binding affinity compared to T1 ([2]; P7 vs T1, ITC): 0.3 kcal/mol; ΔG (Exp) ([2]; Table 2, brackets = error of the mean, ITC, 25°C, 50 mM KH2PO4 pH = 7.2): −7.8 (0.1) kcal/mol
Ac-pSATF-CONH2 [Peptide T2] | -6.7 kcal/mol | −6.7 (0.3) kcal/mol | 
Ac-pSPAF-CONH2 [Peptide T3] | -5.9 kcal/mol | −5.9 (0.2) kcal/mol | loss in binding affinity caused by Thr→Ala mutation (vs T1) [1, 3]: 1.6 kcal/mol
Ac-pSPTF-CONH2 [Peptide T1] | -7.5 kcal/mol | −7.5 (0.2) kcal/mol | 
Ac-pSPVF-CONH2 [Peptide T5] |  |  | ΔGexp (binding free energy) ([1]; T5, ref [18]): -7.8 kcal/mol; ΔG (Exp) ([1]; ref [18]): −7.8 (0.1) kcal/mol; enhancement of binding by Val mutation (vs T1) [1, 3]: 0.3 kcal/mol; binding affinity compared with T1 (in words) ([1]; isothermal calorimetric study, ref [18]): practically the same binding affinity
